Measured values from ChEMBL document CHEMBL4715858, “10-N-heterocylic aryl-isoxazole-amides (AIMs) have robust anti-tumor activity against breast and brain cancer cell lines and useful fluorescence properties” (Bioorg Med Chem, 2020).
Calls of active or inactive are those of the source. The rule behind the calls is not given here.

Key:
C6 = test: Anticancer activity against rat C6 cells assessed as cell growth inhibition measured after 3 to 5 days by MTT assay; assay type: functional, cell-based
MDA-MB-468 = test: Anticancer activity against human MDA-MB-468 cells assessed as cell growth inhibition measured after 3 to 5 days by MTT assay; assay type: functional, cell-based
SNB-19 [1] = test: Anticancer activity against human SNB-19 cells assessed as cell growth inhibition measured after 3 to 5 days by MTT assay; assay type: functional, cell-based
Outline: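 MTT colorimetric growth-inhibition assay in SNB-19 glioblastoma cells. IC50 obtained by fitting a logistic model to the dose-response data, as the concentration giving 50% growth inhibition relative to the DMSO control.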

Quadruplex DNA [2] = test: Stabilization of c-myc Pu22 G4 quadruplex oligonucleotide (unknown origin) assessed as anisotropic shift at 2 equivalents of compound by NMR spectroscopy; assay type: nucleic-acid assay
Outline: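 1H NMR titration of the c-myc Pu22 oligomer, following the G-tetrad imino hydrogen-bonding region (10.95–11.6 ppm) for anisotropic shifts.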

SNB-19 [3] = test: Induction of apoptosis in human SNB-19 cells assessed as membrane blebbing at 500 nM incubated for 10 mins followed by compound washout twice by HCS NuclearMask staining based confocal laser scanning microscopy; assay type: functional, cell-based
Outline: (§1)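 Cells plated at 20,000 cells/well and left to adhere overnight. Treatment medium was made from 5 mM DMSO stocks diluted in growth medium and applied for 10 min at growth conditions. Cells were then washed twice with PBS and fixed in 4% PFA for 10 min on ice. Imaged immediately by confocal microscopy, 60x oil objective, excitation 405 nm, emission 422 nm, with HCS NuclearMask counterstain.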

[4] = Drug uptake in cytoplasm of human SNB-19 cells at 500 nM incubated for 10 mins followed by compound washout twice by HCS NuclearMask staining based confocal laser scanning microscopy; assay type: ADME, subcellular; settings: snb-19, 10 min, 0.5 µM; outline: as §1
[5] = Drug uptake in human SNB-19 cells assessed as punctate localization at 500 nM incubated for 10 mins followed by compound washout twice by HCS NuclearMask staining based confocal laser scanning microscopy; assay type: ADME, cell-based; settings: snb-19, 10 min, 0.5 µM; outline: as §1
Quadruplex DNA [6] = test: Stabilization of c-myc Pu22 G4 quadruplex oligonucleotide (unknown origin) at 2 equivalents of compound by circular dichroism spectral analysis; assay type: nucleic-acid assay
Outline: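 Pu22 at 5 µM strand in 1 mM potassium phosphate pH 6, alone or with 2 equivalents compound, annealed at 90 °C for 10 min and then cooled to 4 °C overnight. CD spectra recorded 200–400 nm at 5 °C, 1 nm bandwidth, 0.2 nm step, 0.5 s per point.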

SNB-19 [7] = test: Induction of apoptosis in human SNB-19 cells assessed as organized cell death at 500 nM incubated for 10 mins followed by compound washout twice by HCS NuclearMask staining based confocal laser scanning microscopy; assay type: functional; outline: as §1
[8] = Drug uptake in nucleus of human SNB-19 cells at 500 nM incubated for 10 mins followed by compound washout twice by HCS NuclearMask staining based confocal laser scanning microscopy; assay type: ADME, subcellular; settings: snb-19, 10 min, 0.5 µM; outline: as §1
Quadruplex DNA [9] = test: Stabilization of c-myc Pu22 G4 quadruplex oligonucleotide (unknown origin) assessed as melting temperature at 2 equivalents of compound by thermal melting curve based analysis (reference value: 58.4 degC); assay type: nucleic-acid assay
Outline: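 Annealed at 90 °C for 10 min, then cooled gradually to 4 °C overnight. CD melting monitored at 265 nm from 20–90 °C at 1 °C/min in 0.5 °C steps. Tm from a six-parameter logistic fit.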

IC50 (MDA-MB-468)	Activity (Quadruplex DNA [2])	Structure (SMILES)	IC50 (C6)	IC50 (SNB-19 [1])	further results
–	Active	Cc1onc(-c2c3ccccc3c(-c3ccccc3)c3ccccc23)c1C(=O)Nc1cc(C(=O)N(CCCN(C)C)CCCN(C)C)n(C)c1	–	–	–
–	Active	CCOC(=O)c1c(-c2c3ccccc3c(-c3ccccc3)c3ccccc23)noc1C	–	–	–

Continued, compound first:

Structure (SMILES)	IC50 (MDA-MB-468)	Activity (Quadruplex DNA [2])	IC50 (C6)	IC50 (SNB-19 [1])	further results
Cc1onc(-c2c3ccccc3c(-c3ccncc3)c3ccccc23)c1C(=O)Nc1cc(C(=O)N(CCCN(C)C)CCCN(C)C)n(C)c1	3100 nM	–	16.9 µM	7.08 µM	–
Cc1onc(-c2c3ccccc3c(-c3ccccn3)c3ccccc23)c1C(=O)Nc1cc(C(=O)N(CCCN(C)C)CCCN(C)C)n(C)c1	6340 nM	–	> 25 µM	> 25 µM	–
Cc1onc(-c2c3ccccc3c(-c3cccnc3)c3ccccc23)c1C(=O)Nc1cc(C(=O)N(CCCN(C)C)CCCN(C)C)n(C)c1	1290 nM	–	> 25 µM	7.76 µM	–
Cc1onc(-c2c3ccccc3c(-c3cccc4cccnc34)c3ccccc23)c1C(=O)Nc1cc(C(=O)N(CCCN(C)C)CCCN(C)C)n(C)c1	1170 nM	Active	6.71 µM	2.03 µM	Activity (SNB-19 [3]): Active; Drug uptake [4]: Active; Drug uptake [5]: Active; Activity (Quadruplex DNA [6]): Active; Activity (SNB-19 [7]): Active; Drug uptake [8]: Not Active; Tm (Quadruplex DNA [9]): 61.7 °C
